Data set [1] has as its target Discoidin domain-containing receptor 2 (Homo sapiens) (UniProt Q16832). The data set is described as follows: Binding affinity to wild-type human partial length DDR2 (V555 to E855 residues) expressed in mammalian expression system assessed as residual binding level at 1 uM by Kinomescan method relative to control.
Data set [2] deals with Cyclin-dependent kinase 4 (Homo sapiens) (UniProt P11802). The data set is described as follows: Binding affinity to wild-type human full length CDK4 (M1 to E303 residues) expressed in mammalian expression system assessed as residual binding level at 1 uM by Kinomescan method relative to control.
Data set [3] deals with Mast/stem cell growth factor receptor Kit (Homo sapiens), P10721 [UNDEFINED MUTATION]. As to the kind of experiment: Binding affinity to human partial length KIT V559D/V654 double mutant (Y545 to D952 residues) expressed in bacterial expression system assessed as residual binding level at 1 uM by Kinomescan method relative to control. An outline of the steps: (§1)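 Kinome-wide selectivity panel run by the KINOMEscan method, with the test compound at a single concentration of 1 μM. Wild-type and mutant kinases were profiled in the same screen.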

Data set [4] has as its system Tyrosine-protein kinase ABL1 (Homo sapiens), P00519 [M351T]. The data set is described as follows: Binding affinity to human phosphorylated ABL1 M351T mutant (S229 to K512 residues) expressed in mammalian expression system assessed as residual binding level at 1 uM by Kinomescan method relative to control. In short, it runs like this:
as §1

The test system of data set [5] is Epidermal growth factor receptor (Homo sapiens), P00533 [L861Q]. The data set is described as follows: Binding affinity to human partial length EGFR L861Q mutant (R669 to V1011 residues) expressed in bacterial expression system assessed as residual binding level at 1 uM by Kinomescan method relative to control. In short, it runs like this: as §1
Data set [6] has as its target Ribosomal protein S6 kinase alpha-5 (Homo sapiens) (UniProt O75582). The data set is described as follows: Binding affinity to wild-type human partial length C-terminal RPS6KA5 kinase domain 2 (V390 to T718 residues) expressed in bacterial expression system assessed as residual binding level at 1 uM by Kinomescan method relative to control.
For data set [7], the target named is TRAF2 and NCK-interacting protein kinase (Homo sapiens) (UniProt Q9UKE5). The data set is described as follows: Binding affinity to wild-type human partial length TNIK (D4 to K311 residues) expressed in bacterial expression system assessed as residual binding level at 1 uM by Kinomescan method relative to control.
The target of data set [8] is Protein kinase C epsilon type (Homo sapiens) (UniProt Q02156). As to the kind of experiment: Binding affinity to wild-type human partial length PRKCE (A378 to P737 residues) expressed in mammalian expression system assessed as residual binding level at 1 uM by Kinomescan method relative to control.
The target in data set [9] is MAP kinase-interacting serine/threonine-protein kinase 1 (Homo sapiens) (UniProt Q9BUB5). As to the kind of experiment: Binding affinity to wild-type human full length MKNK1 (M1 to L424 residues) expressed in mammalian expression system assessed as residual binding level at 1 uM by Kinomescan method relative to control. An outline of the steps:
(§2)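 Single-point kinome-wide KINOMEscan binding panel, test compound at 1 μM, run by the provider's standard protocol.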

Data set [10] deals with Serine/threonine-protein kinase Nek4 (Homo sapiens) (UniProt P51957). The data set is described as follows: Binding affinity to wild-type human full length NEK4 (M1 to F841 residues) expressed in mammalian expression system assessed as residual binding level at 1 uM by Kinomescan method relative to control. In short, it runs like this:
as §2

The target of data set [11] is Dual specificity protein kinase CLK3 (Homo sapiens) (UniProt P49761). As to the kind of experiment: Binding affinity to wild-type human full length CLK3 (M1 to R490 residues) expressed in bacterial expression system assessed as residual binding level at 1 uM by Kinomescan method relative to control.
Data set [12] concerns the target Serine/threonine-protein kinase VRK2 (Homo sapiens) (UniProt Q86Y07). The data set is described as follows: Binding affinity to wild-type human partial length VRK2 (M1 to T336 residues) expressed in mammalian expression system assessed as residual binding level at 1 uM by Kinomescan method relative to control.
Data set [13] has as its target Serine/threonine-protein kinase pim-3 (Homo sapiens) (UniProt Q86V86). The data set is described as follows: Binding affinity to wild-type human partial length PIM3 (G16 to A317 residues) expressed in bacterial expression system assessed as residual binding level at 1 uM by Kinomescan method relative to control.
Data set [14] has as its target Ribosomal protein S6 kinase alpha-6 (Homo sapiens) (UniProt Q9UK32). As to the kind of experiment: Binding affinity to wild-type human partial length C-terminal RSK4 kinase domain 2 (I401 to Y711 residues) expressed in bacterial expression system assessed as residual binding level at 1 uM by Kinomescan method relative to control.
The target in data set [15] is Non-receptor tyrosine-protein kinase TYK2 (Homo sapiens) (UniProt P29597). The data set is described as follows: Binding affinity to wild-type human partial length TYK2 JH2 pseudokinase domain (G556 to D888 residues) expressed in mammalian expression system assessed as residual binding level at 1 uM by Kinomescan method relative to control.
In data set [16] the target is Macrophage-stimulating protein receptor (Homo sapiens) (UniProt Q04912). The data set is described as follows: Binding affinity to wild-type human partial length MST1R (I1057 to L1363 residues) expressed in bacterial expression system assessed as residual binding level at 1 uM by Kinomescan method relative to control.
Macrophage-stimulating protein receptor (Homo sapiens), sequence (Q04912 25-304 limits assumed): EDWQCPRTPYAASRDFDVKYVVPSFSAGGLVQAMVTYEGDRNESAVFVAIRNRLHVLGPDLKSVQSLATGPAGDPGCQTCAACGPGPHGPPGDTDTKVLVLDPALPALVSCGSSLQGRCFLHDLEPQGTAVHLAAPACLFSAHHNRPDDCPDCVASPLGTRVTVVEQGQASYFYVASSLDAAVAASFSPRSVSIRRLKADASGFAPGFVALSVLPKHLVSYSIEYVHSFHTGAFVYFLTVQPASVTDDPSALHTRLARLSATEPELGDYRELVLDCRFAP
Macrophage-stimulating protein receptor (Homo sapiens), sequence (Q04912 310-1400 limits assumed): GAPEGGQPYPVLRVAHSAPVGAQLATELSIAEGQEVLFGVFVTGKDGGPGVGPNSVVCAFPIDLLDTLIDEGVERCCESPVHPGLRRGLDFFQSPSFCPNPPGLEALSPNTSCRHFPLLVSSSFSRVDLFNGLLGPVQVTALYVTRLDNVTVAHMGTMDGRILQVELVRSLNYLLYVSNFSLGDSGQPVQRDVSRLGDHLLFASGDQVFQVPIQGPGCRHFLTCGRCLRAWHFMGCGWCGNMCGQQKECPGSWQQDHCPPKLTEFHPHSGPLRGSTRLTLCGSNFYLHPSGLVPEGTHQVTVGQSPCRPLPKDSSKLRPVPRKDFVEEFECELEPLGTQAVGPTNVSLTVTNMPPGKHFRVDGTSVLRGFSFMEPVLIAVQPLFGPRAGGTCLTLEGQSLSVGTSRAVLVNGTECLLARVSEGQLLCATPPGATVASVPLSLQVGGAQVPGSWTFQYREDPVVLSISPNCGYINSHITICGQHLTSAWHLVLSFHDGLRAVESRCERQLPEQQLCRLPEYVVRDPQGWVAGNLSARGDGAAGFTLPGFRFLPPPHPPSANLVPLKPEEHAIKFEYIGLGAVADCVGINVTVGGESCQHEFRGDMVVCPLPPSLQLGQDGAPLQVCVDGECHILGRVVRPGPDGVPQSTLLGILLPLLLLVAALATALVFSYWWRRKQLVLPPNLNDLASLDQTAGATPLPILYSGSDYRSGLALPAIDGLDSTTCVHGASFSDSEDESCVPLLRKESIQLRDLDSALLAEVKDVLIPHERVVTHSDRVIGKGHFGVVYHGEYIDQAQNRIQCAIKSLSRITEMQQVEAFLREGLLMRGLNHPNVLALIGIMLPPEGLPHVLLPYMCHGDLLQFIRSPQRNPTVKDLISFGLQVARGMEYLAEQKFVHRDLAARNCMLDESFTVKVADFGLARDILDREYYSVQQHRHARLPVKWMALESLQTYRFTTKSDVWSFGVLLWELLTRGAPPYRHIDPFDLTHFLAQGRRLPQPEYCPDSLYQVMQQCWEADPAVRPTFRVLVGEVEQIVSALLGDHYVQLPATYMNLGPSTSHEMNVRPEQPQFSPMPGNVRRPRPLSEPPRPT
The target in data set [17] is Hormonally up-regulated neu tumor-associated kinase (Homo sapiens) (UniProt P57058). As to the kind of experiment: Binding affinity to wild-type human partial length HUNK (A31 to K354 residues) expressed in bacterial expression system assessed as residual binding level at 1 uM by Kinomescan method relative to control.
Data set [18] deals with Serine/threonine-protein kinase Nek6 (Homo sapiens) (UniProt Q9HC98). The data set is described as follows: Binding affinity to wild-type human full length NEK6 (M8 to T313 residues) expressed in bacterial expression system assessed as residual binding level at 1 uM by Kinomescan method relative to control. In short, it runs like this: as §2
Serine/threonine-protein kinase Nek6 (Homo sapiens), sequence (Q9HC98 whole entry, the tested form may be a part): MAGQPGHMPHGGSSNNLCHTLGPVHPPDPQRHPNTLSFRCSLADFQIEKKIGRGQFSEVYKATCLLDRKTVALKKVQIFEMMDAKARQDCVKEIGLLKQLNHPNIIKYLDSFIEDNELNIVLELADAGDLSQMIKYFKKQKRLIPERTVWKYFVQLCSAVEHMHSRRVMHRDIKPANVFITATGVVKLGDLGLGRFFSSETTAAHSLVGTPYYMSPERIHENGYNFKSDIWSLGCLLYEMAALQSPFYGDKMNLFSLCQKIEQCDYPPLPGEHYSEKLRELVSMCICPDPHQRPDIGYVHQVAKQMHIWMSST
Data set [19] can be described thus: AUClast in mouse at 2 mg/kg, iv. Format: ADME, organism-based. Also noted: dose 2 mg/kg, route intravenous, time 0 - last. As to conditions: in vivo.
The target in data set [20] is Uncharacterized serine/threonine-protein kinase SBK3 (Homo sapiens) (UniProt P0C264). The data set is described as follows: Binding affinity to wild-type human partial length SgK110 (L22 to R329 residues) expressed in bacterial expression system assessed as residual binding level at 1 uM by Kinomescan method relative to control.
Uncharacterized serine/threonine-protein kinase SBK3 (Homo sapiens), sequence (P0C264 whole entry, the tested form may be a part): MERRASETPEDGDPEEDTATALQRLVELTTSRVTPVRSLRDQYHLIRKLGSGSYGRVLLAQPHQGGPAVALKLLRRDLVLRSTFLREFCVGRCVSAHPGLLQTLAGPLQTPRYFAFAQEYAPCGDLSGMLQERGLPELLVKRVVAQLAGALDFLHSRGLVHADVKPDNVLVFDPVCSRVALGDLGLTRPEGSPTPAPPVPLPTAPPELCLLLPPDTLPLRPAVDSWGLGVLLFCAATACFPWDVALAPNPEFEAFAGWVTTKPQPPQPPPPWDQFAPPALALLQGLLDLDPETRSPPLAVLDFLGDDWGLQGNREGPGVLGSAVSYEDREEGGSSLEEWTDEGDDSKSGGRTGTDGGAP
Data set [21] concerns the target Serine/threonine-protein kinase MAK (Homo sapiens) (UniProt P20794). The data set is described as follows: Binding affinity to wild-type human partial length MAK (M1 to P314 residues) expressed in bacterial expression system assessed as residual binding level at 1 uM by Kinomescan method relative to control.
In data set [22] the target is Serine/threonine-protein kinase RIO2 (Homo sapiens) (UniProt Q9BVS4). As to the kind of experiment: Binding affinity to wild-type human partial length RIOK2 (M1 to D313 residues) expressed in mammalian expression system assessed as residual binding level at 1 uM by Kinomescan method relative to control.
For data set [23], the target named is Serine/threonine-protein kinase OSR1 (Homo sapiens) (UniProt O95747). As to the kind of experiment: Binding affinity to wild-type human full length OSR1 (M1 to S527 residues) expressed in mammalian expression system assessed as residual binding level at 1 uM by Kinomescan method relative to control. In short, it runs like this:
as §2

For data set [24], the target named is Leucine-rich repeat serine/threonine-protein kinase 2 (Homo sapiens) (UniProt Q5S007). As to the kind of experiment: Binding affinity to wild-type human partial length LRRK2 (H970 to E2527 residues) expressed in mammalian expression system assessed as residual binding level at 1 uM by Kinomescan method relative to control.
Leucine-rich repeat serine/threonine-protein kinase 2 (Homo sapiens), sequence (Q5S007 whole entry, the tested form may be a part): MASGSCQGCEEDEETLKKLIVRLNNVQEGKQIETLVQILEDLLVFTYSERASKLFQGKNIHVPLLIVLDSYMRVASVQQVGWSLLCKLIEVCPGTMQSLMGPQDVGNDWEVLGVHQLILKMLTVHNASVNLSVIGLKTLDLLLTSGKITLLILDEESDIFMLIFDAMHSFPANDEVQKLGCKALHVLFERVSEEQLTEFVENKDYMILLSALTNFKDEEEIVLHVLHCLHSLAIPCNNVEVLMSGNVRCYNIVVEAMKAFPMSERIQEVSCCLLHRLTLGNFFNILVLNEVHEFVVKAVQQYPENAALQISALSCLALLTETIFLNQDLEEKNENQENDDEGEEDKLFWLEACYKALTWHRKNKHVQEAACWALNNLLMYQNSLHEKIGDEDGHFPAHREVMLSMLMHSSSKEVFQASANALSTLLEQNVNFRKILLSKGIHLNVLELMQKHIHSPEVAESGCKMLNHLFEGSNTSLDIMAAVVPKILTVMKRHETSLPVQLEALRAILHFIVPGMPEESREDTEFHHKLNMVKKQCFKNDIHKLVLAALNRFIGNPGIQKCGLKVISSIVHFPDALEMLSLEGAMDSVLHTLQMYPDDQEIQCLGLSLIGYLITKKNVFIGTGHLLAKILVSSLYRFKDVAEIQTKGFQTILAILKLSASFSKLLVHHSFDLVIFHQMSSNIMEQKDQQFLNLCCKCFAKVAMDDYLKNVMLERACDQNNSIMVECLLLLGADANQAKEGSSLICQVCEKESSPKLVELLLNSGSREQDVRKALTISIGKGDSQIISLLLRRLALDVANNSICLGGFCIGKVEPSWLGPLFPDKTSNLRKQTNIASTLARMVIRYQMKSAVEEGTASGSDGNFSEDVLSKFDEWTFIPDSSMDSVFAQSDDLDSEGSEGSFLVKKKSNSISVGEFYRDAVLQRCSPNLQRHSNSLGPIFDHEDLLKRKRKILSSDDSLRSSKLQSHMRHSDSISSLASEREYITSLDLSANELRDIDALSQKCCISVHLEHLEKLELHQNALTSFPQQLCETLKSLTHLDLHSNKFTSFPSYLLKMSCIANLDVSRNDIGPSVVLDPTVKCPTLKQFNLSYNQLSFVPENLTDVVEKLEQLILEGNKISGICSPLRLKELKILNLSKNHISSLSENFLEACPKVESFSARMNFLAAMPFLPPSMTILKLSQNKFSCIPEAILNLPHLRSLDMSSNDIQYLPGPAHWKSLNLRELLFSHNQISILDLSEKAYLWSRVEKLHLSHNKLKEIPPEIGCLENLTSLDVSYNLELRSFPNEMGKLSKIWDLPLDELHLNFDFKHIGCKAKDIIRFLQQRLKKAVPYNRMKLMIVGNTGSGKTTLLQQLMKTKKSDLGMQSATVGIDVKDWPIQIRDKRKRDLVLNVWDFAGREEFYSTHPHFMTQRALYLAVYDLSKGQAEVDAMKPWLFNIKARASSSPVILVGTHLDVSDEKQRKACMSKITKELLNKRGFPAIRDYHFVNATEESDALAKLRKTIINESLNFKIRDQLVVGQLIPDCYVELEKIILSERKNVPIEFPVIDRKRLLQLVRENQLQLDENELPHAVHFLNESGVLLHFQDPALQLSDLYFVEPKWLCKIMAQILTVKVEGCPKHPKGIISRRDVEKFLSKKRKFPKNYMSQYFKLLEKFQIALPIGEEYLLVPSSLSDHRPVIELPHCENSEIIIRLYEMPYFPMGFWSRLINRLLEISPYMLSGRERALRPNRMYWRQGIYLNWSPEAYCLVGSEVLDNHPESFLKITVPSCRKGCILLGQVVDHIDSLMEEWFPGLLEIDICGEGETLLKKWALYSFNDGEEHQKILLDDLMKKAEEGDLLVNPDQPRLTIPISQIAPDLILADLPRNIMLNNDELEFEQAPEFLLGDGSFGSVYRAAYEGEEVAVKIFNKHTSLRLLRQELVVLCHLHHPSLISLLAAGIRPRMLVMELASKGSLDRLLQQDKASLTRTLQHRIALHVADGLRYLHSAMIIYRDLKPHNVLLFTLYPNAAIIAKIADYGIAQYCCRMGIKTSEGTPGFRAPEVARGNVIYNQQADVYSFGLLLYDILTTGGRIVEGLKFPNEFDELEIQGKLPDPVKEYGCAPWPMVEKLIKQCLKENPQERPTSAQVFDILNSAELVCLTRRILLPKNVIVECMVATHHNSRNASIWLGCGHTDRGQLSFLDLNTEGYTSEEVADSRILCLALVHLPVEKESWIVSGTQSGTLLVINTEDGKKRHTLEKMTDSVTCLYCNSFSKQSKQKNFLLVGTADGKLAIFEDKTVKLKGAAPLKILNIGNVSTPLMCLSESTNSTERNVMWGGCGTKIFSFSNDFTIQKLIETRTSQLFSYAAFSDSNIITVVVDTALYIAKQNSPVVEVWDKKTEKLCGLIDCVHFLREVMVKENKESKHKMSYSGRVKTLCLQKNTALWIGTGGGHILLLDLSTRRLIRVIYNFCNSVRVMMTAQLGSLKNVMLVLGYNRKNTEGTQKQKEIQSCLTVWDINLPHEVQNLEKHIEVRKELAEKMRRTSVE

Each structure is given as a SMILES string.

MAP kinase-interacting serine/threonine-protein kinase 1 (Homo sapiens), sequence (Q9BUB5 whole entry, looked up, the tested form may be a part): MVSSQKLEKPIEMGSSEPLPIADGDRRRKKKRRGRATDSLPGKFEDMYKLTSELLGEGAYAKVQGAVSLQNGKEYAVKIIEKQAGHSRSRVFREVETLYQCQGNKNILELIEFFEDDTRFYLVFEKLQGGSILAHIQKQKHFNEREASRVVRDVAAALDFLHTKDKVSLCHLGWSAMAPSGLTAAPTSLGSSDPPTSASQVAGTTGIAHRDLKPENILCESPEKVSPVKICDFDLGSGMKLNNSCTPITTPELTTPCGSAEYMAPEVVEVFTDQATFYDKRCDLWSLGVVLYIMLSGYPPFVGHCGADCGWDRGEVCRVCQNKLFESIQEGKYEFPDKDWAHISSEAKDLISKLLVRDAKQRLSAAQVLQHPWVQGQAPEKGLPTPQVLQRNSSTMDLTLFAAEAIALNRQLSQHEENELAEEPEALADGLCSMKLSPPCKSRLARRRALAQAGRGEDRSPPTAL

As for `C=CC(=O)Nc1cc(Nc2ncc(Cl)c(Nc3ccccc3S(=O)(=O)C(C)C)n2)c(OC)cc1N(C)CCN(C)C`, the Activity in [1] worked out at 77%; in [2] it was 99%; in data set [3], 57%; in data set [4] it was 9.5%; in data set [5] it was 2%; in data set [6], 64%. Moreover, the Activity in [7] amounted to 61%; in data set [8], 99%; in data set [9], 90%; in data set [10], 100%; in data set [11], 23%; in [12], 98%. Also, the Activity in data set [13] was 96%; in [14] it was 15%; in data set [15] it was 100%; in data set [16], 100%; in data set [17], 39%; in data set [18], 80%. The Activity stood at 23% in data set [20]; 100% in data set [21]; 93% in data set [22]; 16% in data set [23]; 1.7% in [24]. The compound further showed an AUC(0-t) in [19] of 1290 ng·h/mL.

Broadly, the AUC(0-t) is the area under the concentration-time curve up to a stated or last time point. A high value points to high exposure.

The record behind these values is ChEMBL document CHEMBL4382192, “Discovery of a potent dual ALK and EGFR T790M inhibitor” (Eur J Med Chem, 2017).
